According to ChEMBL document CHEMBL3751814, “6-Methylpurine derived sugar modified nucleosides: Synthesis and in vivo antitumor activity in D54 tumor expressing M64V-Escherichia coli purine nucleoside phosphorylase” (Eur J Med Chem, 2016):
Activity calls are given as the source filed them. The calls are words filed in the database; no cut-off is given here.

How the values were obtained:
[1] = target: T1, Purine nucleoside phosphorylase (Homo sapiens, UniProt P00491); assay: Prodrug activation assessed as recombinant human PNP-mediated compound cleavage at 100 uM by reverse phase HPLC analysis
T1 sequence (P00491 whole entry): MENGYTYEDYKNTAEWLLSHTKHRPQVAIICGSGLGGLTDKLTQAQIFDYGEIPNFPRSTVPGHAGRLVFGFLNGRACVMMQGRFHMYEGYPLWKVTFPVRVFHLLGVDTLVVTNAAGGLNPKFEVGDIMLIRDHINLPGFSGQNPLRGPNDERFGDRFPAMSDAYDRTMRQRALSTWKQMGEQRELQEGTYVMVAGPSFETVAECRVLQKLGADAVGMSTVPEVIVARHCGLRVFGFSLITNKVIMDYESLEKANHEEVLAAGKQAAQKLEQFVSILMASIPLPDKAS
Outline: (§1)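 Cleavage assay: 100 µM substrate in 50 mM potassium phosphate pH 7.4, with enzyme amount adjusted for a linear rate, at 25°C; aliquots at 0, 0.25, 0.5, 1, 2 h, stopped by boiling, filtered. Reverse-phase C-18 HPLC, 50 mM ammonium dihydrogen phosphate pH 4.5 with 1.25–5% acetonitrile, 254 nm detection. Specific activity = nmol product/mg protein/time. Detection limit 1 nmol/mg/hr; mean of at least two experiments.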

[2] = target: 5'-methylthioadenosine/S-adenosylhomocysteine nucleosidase (Escherichia coli O157:H7, UniProt P0AF14); assay: Prodrug activation assessed as recombinant Escherichia coli SAH/MTA hydrolase-mediated compound cleavage at 100 uM by reverse phase HPLC analysis
5'-methylthioadenosine/S-adenosylhomocysteine nucleosidase, sequence (P0AF14 whole entry): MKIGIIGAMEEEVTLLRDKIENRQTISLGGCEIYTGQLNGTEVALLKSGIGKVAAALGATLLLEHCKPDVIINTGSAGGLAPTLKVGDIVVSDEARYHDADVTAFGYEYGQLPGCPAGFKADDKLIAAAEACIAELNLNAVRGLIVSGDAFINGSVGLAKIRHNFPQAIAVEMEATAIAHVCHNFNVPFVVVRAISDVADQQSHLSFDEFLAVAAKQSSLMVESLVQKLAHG
Outline: (§2)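 Reactions held 50 mM potassium phosphate (pH 7.4) and 100 µM substrate at 25°C. Enzyme was titrated to keep cleavage linear: native F. tularensis PNP from crude extract or recombinant E. coli SAH/MTA hydrolase. Samples were taken at 0–2 h and stopped by boiling. Base and nucleoside were resolved by C18 reverse-phase HPLC at 254 nm. Activity is nmol/mg protein/hr, the average of at least two experiments; detection limit is 1 nmol/mg/hr.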

[3] = Prodrug activation assessed as recombinant Trichomonas vaginalis PNP-mediated compound cleavage at 100 uM by reverse phase HPLC analysis; outline: as §1
[4] = Prodrug activation assessed as Francisella tularensis PNP-mediated compound cleavage at 100 uM by reverse phase HPLC analysis; outline: as §2
[5] = Prodrug activation assessed as recombinant Escherichia coli PNP M64V mutant-mediated compound cleavage at 100 uM by reverse phase HPLC analysis
[6] = Prodrug activation assessed as recombinant Escherichia coli PNP-mediated compound cleavage at 100 uM by reverse phase HPLC analysis
Outline: as §1, with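 “filtered.” for “filtered. Reverse-phase C-18 HPLC, 50 mM ammonium dihydrogen phosphate pH 4.5 with 1.25–5% acetonitrile, 254 nm detection.”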

[7] = target: Purine nucleoside phosphorylase (Sulfolobus solfataricus (strain ATCC 35092 / DSM 1617 / JCM 11322 /P2), UniProt P50389); assay: Prodrug activation assessed as recombinant Sulfolobus solfataricus MTAP-mediated compound cleavage at 100 uM by reverse phase HPLC analysis; details: saccharolobus solfataricus; outline: as §1
Purine nucleoside phosphorylase (Sulfolobus solfataricus (strain ATCC 35092 / DSM 1617 / JCM 11322 /P2), UniProt P50389), sequence (P50389 whole entry): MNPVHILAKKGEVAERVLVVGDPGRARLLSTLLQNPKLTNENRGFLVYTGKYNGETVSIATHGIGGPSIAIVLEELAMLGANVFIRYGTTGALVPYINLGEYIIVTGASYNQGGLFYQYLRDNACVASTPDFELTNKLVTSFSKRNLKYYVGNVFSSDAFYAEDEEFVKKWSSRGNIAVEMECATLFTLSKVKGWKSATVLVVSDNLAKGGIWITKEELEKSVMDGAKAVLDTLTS

[8] = target: T2, S-methyl-5'-thioadenosine phosphorylase (Homo sapiens, UniProt Q13126); assay: Prodrug activation assessed as recombinant human MTAP-mediated compound cleavage at 100 uM by reverse phase HPLC analysis; outline: as §1
T2 sequence (Q13126 whole entry): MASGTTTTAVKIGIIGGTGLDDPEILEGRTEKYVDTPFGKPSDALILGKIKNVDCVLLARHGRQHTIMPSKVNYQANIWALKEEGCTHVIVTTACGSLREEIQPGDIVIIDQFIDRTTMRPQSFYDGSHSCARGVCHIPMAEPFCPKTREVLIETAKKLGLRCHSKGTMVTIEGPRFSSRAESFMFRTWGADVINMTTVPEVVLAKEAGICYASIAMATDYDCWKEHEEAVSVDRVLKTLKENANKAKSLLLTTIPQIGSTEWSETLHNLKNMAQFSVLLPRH

[9] = system: D54MG; assay: Antitumor activity against human D54MG cells expressing Escherichia coli PNP M64V mutant xenografted in nude mouse assessed as inhibition of tumor growth at 10 and 20 mg/kg, administered via peritoneal cavity 5 times a day (every 2 hrs) for 3 consecutive days measured on day 17 to 19 after tumor implantation; assay type: functional, organism-based
Outline: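 Xenograft: parental and M64V-PNP-transduced D54MG human glioma cells mixed so 10% express M64V; 2 x 10⁷ total cells injected sc into flanks of nu/nu nude mice. At ~300 mg tumors (day 17), ip dosing 5 times daily (every 2 h) for 3 consecutive days at 5, 10 or 20 mg/kg; 6 mice/group. Tumors measured with calipers twice weekly; weight = length x width²/2; mean and SEM.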

[10] = Prodrug activation in human D54MG cells expressing Escherichia coli PNP M64V mutant xenografted in nude mouse assessed as Escherichia coli PNP M64V mutant-mediated compound cleavage per mg of tumor tissue at 5-20 mg/kg administered via peritoneal cavity 5 times a day (every 2 hrs) for 3 consecutive days measured on day 17; assay type: organism-based; details: in vivo, ip
Outline: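 Tumor extracts were taken from mice bearing D54 xenografts with 10% M64V-PNP-expressing cells, removed at start of treatment (day 17). Cleavage of the prodrug substrate was reported as nmoles cleaved/mg-hr; N = 3.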

[11] = Terminal half life of compound in mouse at 100 mg/kg, ip by reverse phase HPLC analysis; assay type: ADME, organism-based; details: in vivo, read-out: beta t1/2
[12] = Antitumor activity against human D54MG cells expressing Escherichia coli PNP M64V mutant xenografted in mouse assessed as time for tumor growth delay at maximum tolerated dose; assay type: functional
Outline: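 Subcutaneous flank xenografts in nude mice (nu/nu) used a 90/10 mix of parental and M64V PNP-transduced D54MG glioma cells (2 x 10⁷ total cells). Starting on day 17, when tumors were about 300 mg, mice received ip doses of 5, 10 or 20 mg/kg five times daily (every 2 h) for 3 days, with 6 mice per group. Calipers were read twice weekly and weight was taken as length x width²/2.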

[13] = Prodrug activation in human D54MG cells expressing Escherichia coli PNP xenografted in nude mouse assessed as Escherichia coli PNP-mediated compound cleavage per mg of tumor tissue; details: in vivo
[14] = Antitumor activity against human D54MG cells expressing Escherichia coli PNP xenografted in nude mouse assessed as time for tumor growth delay at 33 mg/kg; assay type: functional
[15] = Antitumor activity against human D54MG cells expressing Escherichia coli PNP xenografted in mouse assessed as time for tumor growth delay at 67 mg/kg; assay type: functional
[16] = Terminal half life of compound in mouse plasma at 67 mg/kg, ip by reverse phase HPLC analysis; assay type: ADME, organism-based; details: read-out: beta t1/2

| SMILES | Drug metabolism [1] [nmol/mg/h] | Drug metabolism [2] [nmol/mg/h] | Drug metabolism [3] [nmol/mg/h] | Drug metabolism [4] [nmol/mg/h] | Drug metabolism [5] [nmol/mg/h] | Drug metabolism [6] [nmol/mg/h] | Drug metabolism [7] [nmol/mg/h] | Drug metabolism [8] [nmol/mg/h] | inhibition [9] | Drug metabolism [10] [nmol/mg/h] | half-life [11] [min] | Time [12] [days] | Drug metabolism [13] [nmol/mg/h] | Time [14] [days] | Time [15] [days] | half-life [16] [min] |
| --- | --- | --- | --- | --- | --- | --- | --- | --- | --- | --- | --- | --- | --- | --- | --- | --- |
| Cc1ncnc2c1ncn2[C@@H]1O[C@H](CO)[C@@H](O)[C@H]1O | 12 | 290 | 155000 | 4800 | 176000 | 96000 | 4000 |  |  |  |  |  |  |  |  |  |
| Cc1ncnc2c1ncn2[C@@H]1O[C@@H](CO)[C@@H](O)[C@H]1O |  | 36 | 10000 | 180 | 10000 | 218 | 1400 | < 1 |  |  |  |  |  |  |  |  |
| Cc1ncnc2c1ncn2[C@@H]1O[C@H]([C@H](C)O)[C@@H](O)[C@H]1O | < 1 | 51 | 8400 | 100 | 86000 | 915 | 1500 | 4 | Active | 365 | 21 | >32 |  |  |  |  |
| Cc1ncnc2c1ncn2[C@H]1C[C@H](O)[C@@H](CO)O1 | 35 | 30 | 484000 | 3900 | 593000 | 528000 | 12000 | < 1 |  |  |  |  | 40 | 22 | 22 | 14 |
| Nc1ncnc2c1ncn2[C@@H]1O[C@H](CO)[C@@H](O)[C@H]1O [ADENOSINE] |  | 2100 | 501000 | 2100 |  |  | 57000 | 596 |  |  |  |  |  |  |  |  |
| OC[C@H]1O[C@@H](n2cnc3c(O)ncnc32)[C@H](O)[C@@H]1O [INOSINE] | 391000 |  | 154000 | 2000 |  | 342000 | 84000 |  |  |  |  |  |  |  |  |  |
